# Results collected from several papers.
# Protocols differ between the studies behind these lines.
# Target: D(1A) dopamine receptor (DRD1, Homo sapiens, UniProt P21728)
Compound,read-out,mode,method,endpoint,result
CCCOc1cc2c(cc1O)[C@@H]1Cc3c(Br)cc(O)c(OCC(F)F)c3CN1CC2,cAMP,antagonist,TR-FRET,IC50,1450 nM
O=C1c2ccccc2CCN1CCCCN1CCN(c2cccc(Cl)c2Cl)CC1,cell-free assay,,radioligand,Ki,511 nM
CCCCOc1c(O)cc(Br)c2c1CN1CCc3cc(OCC(F)F)c(O)cc3[C@@H]1C2,cAMP,antagonist,TR-FRET,IC50,318 nM
COc1ccc2c(c1)C(=O)N(CCCN1CCN(c3ccccc3OC)CC1)C2,cell-free assay,,radioligand,Ki,6220 nM
CCCCN1CCC(COC(=O)c2ccc(N)c(OCF)c2)CC1,cell-free assay,,radioligand,Ki,> 10000 nM
C[C@@H]1Cc2ccccc2N1C(=O)NCCCCN(C)[C@@H]1Cc2cccc3[nH]c(=O)n(c23)C1,ligand displacement,,radioligand,Ki,> 10000 nM
O=C1c2ccccc2CCN1CCCCN1CCN(c2ccccn2)CC1,cell-free assay,,radioligand,Ki,1660 nM
CCCOc1cc2c(cc1O)[C@@H]1Cc3c(Br)cc(O)c(OCC(F)(F)F)c3CN1CC2,cAMP,antagonist,TR-FRET,IC50,248 nM
CN(CCCCNC(=O)c1cc2ccccc2[nH]1)[C@@H]1Cc2cccc3[nH]c(=O)n(c23)C1,ligand displacement,,radioligand,Ki,> 7900 nM
CCOCc1nc(O)c(-c2nnc(Cc3ccc(Cl)cn3)o2)c(O)c1-c1c(OC)cccc1OC,ligand displacement,,radioligand,IC50,> 30000 nM
